System: CCRF-CEM
Assay: Anticancer activity against human CCRF-CEM cells assessed as cell growth at 10^-5 M after 48 hrs by SRB assay
Type: functional
Conditions: read-out: Activity
Method in brief: (§1)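 NCI-60 single-dose screen at one concentration. Cells grown in RPMI 1640 with 5% FBS and 2 mM L-glutamine, plated at 5000–40,000 cells/well, and pre-incubated 24 h at 37 °C in 5% CO2 before DMSO-dissolved drug was added. Cells fixed with TCA, SRB-stained, absorbance read at 515 nm. Percent growth calculated against time-zero and untreated control plates.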

| SMILES | growth at 10 µM |
| --- | --- |
| O=C(NCCNc1nccc(-c2c(-c3cccc(O)c3)nc3sccn23)n1)c1cccc(C(F)(F)F)c1 | 37.5% |

System: RPMI-8226
Assay: Anticancer activity against human RPMI8226 cells assessed as cell growth at 10^-5 M after 48 hrs by SRB assay
Type: functional
Conditions: RPMI-8226, 48 h, read-out: Activity

| SMILES | growth at 10 µM |
| --- | --- |
| O=C(NCCNc1nccc(-c2c(-c3cccc(O)c3)nc3sccn23)n1)c1cccc(C(F)(F)F)c1 | 44.2% |

System: EKVX
Assay: Anticancer activity against human EKVX cells assessed as cell growth at 10^-5 M after 48 hrs by SRB assay
Type: functional
Conditions: read-out: Activity
Method in brief: as §1

| SMILES | growth at 10 µM |
| --- | --- |
| O=C(NCCNc1nccc(-c2c(-c3cccc(O)c3)nc3sccn23)n1)c1cccc(C(F)(F)F)c1 | 91.6% |

System: HOP-62
Assay: Anticancer activity against human HOP62 cells assessed as cell growth at 10^-5 M after 48 hrs by SRB assay
Type: functional
Conditions: HOP-62, 48 h, read-out: Activity
Method in brief: as §1

| SMILES | growth at 10 µM |
| --- | --- |
| O=C(NCCNc1nccc(-c2c(-c3cccc(O)c3)nc3sccn23)n1)c1cccc(C(F)(F)F)c1 | 114% |

System: HOP-92
Assay: Anticancer activity against human HOP92 cells assessed as cell growth at 10^-5 M after 48 hrs by SRB assay
Type: functional
Conditions: HOP-92, 48 h, read-out: Activity
Method in brief: as §1

| SMILES | growth at 10 µM |
| --- | --- |
| O=C(NCCNc1nccc(-c2c(-c3cccc(O)c3)nc3sccn23)n1)c1cccc(C(F)(F)F)c1 | 83.8% |

System: NCI-H226
Assay: Anticancer activity against human NCI-H226 cells assessed as cell growth at 10^-5 M after 48 hrs by SRB assay
Type: functional
Conditions: NCI-H226, 48 h, read-out: Activity

| SMILES | growth at 10 µM |
| --- | --- |
| O=C(NCCNc1nccc(-c2c(-c3cccc(O)c3)nc3sccn23)n1)c1cccc(C(F)(F)F)c1 | 88.5% |

System: NCI-H23
Assay: Anticancer activity against human NCI-H23 cells assessed as cell growth at 10^-5 M after 48 hrs by SRB assay
Type: functional
Conditions: NCI-H23, 48 h, read-out: Activity

| SMILES | growth at 10 µM |
| --- | --- |
| O=C(NCCNc1nccc(-c2c(-c3cccc(O)c3)nc3sccn23)n1)c1cccc(C(F)(F)F)c1 | 81% |

System: NCI-H322M
Assay: Anticancer activity against human NCI-H322M cells assessed as cell growth at 10^-5 M after 48 hrs by SRB assay
Type: functional
Conditions: read-out: Activity

| SMILES | growth at 10 µM |
| --- | --- |
| O=C(NCCNc1nccc(-c2c(-c3cccc(O)c3)nc3sccn23)n1)c1cccc(C(F)(F)F)c1 | 103% |

System: NCI-H522
Assay: Anticancer activity against human NCI-H522 cells assessed as cell growth at 10^-5 M after 48 hrs by SRB assay
Type: functional
Conditions: NCI-H522, 48 h, read-out: Activity

| SMILES | growth at 10 µM |
| --- | --- |
| O=C(NCCNc1nccc(-c2c(-c3cccc(O)c3)nc3sccn23)n1)c1cccc(C(F)(F)F)c1 | 48.5% |

System: HCT-116
Assay: Anticancer activity against human HCT116 cells assessed as cell growth at 10^-5 M after 48 hrs by SRB assay
Type: functional
Conditions: HCT-116, 48 h, read-out: Activity
Method in brief: as §1

| SMILES | growth at 10 µM |
| --- | --- |
| O=C(NCCNc1nccc(-c2c(-c3cccc(O)c3)nc3sccn23)n1)c1cccc(C(F)(F)F)c1 | 74.3% |

System: HCT-15
Assay: Anticancer activity against human HCT15 cells assessed as cell growth at 10^-5 M after 48 hrs by SRB assay
Type: functional
Conditions: HCT-15, 48 h, read-out: Activity
Method in brief: as §1

| SMILES | growth at 10 µM |
| --- | --- |
| O=C(NCCNc1nccc(-c2c(-c3cccc(O)c3)nc3sccn23)n1)c1cccc(C(F)(F)F)c1 | 87.8% |

System: HT-29
Assay: Anticancer activity against human HT-29 cells assessed as cell growth at 10^-5 M after 48 hrs by SRB assay
Type: functional
Conditions: HT-29, 48 h, read-out: Activity
Method in brief: as §1

| SMILES | growth at 10 µM |
| --- | --- |
| O=C(NCCNc1nccc(-c2c(-c3cccc(O)c3)nc3sccn23)n1)c1cccc(C(F)(F)F)c1 | 81.1% |

System: KM12
Assay: Anticancer activity against human KM12 cells assessed as cell growth at 10^-5 M after 48 hrs by SRB assay
Type: functional
Conditions: KM12, 48 h, read-out: Activity
Method in brief: as §1

| SMILES | growth at 10 µM |
| --- | --- |
| O=C(NCCNc1nccc(-c2c(-c3cccc(O)c3)nc3sccn23)n1)c1cccc(C(F)(F)F)c1 | 81% |

System: SF-268
Assay: Anticancer activity against human SF268 cells assessed as cell growth at 10^-5 M after 48 hrs by SRB assay
Type: functional
Conditions: SF-268, 48 h, read-out: Activity

| SMILES | growth at 10 µM |
| --- | --- |
| O=C(NCCNc1nccc(-c2c(-c3cccc(O)c3)nc3sccn23)n1)c1cccc(C(F)(F)F)c1 | 86.7% |

System: SF-539
Assay: Anticancer activity against human SF539 cells assessed as cell growth at 10^-5 M after 48 hrs by SRB assay
Type: functional
Conditions: SF-539, 48 h, read-out: Activity

| SMILES | growth at 10 µM |
| --- | --- |
| O=C(NCCNc1nccc(-c2c(-c3cccc(O)c3)nc3sccn23)n1)c1cccc(C(F)(F)F)c1 | 100% |

System: SNB-75
Assay: Anticancer activity against human SNB75 cells assessed as cell growth at 10^-5 M after 48 hrs by SRB assay
Type: functional
Conditions: SNB-75, 48 h, read-out: Activity
Method in brief: (§2)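 NCI-60 single-dose screen: cells in RPMI 1640 with 5% FBS and 2 mM L-glutamine, plated at 5000–40,000 cells/well by doubling time, and preincubated 24 h at 37 °C. Compound given at one concentration from DMSO stock. Cells TCA-fixed and SRB-stained, absorbance at 515 nm. Percent growth relative to time-zero and untreated controls; inhibition % = 100 − growth %.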

| SMILES | growth at 10 µM |
| --- | --- |
| O=C(NCCNc1nccc(-c2c(-c3cccc(O)c3)nc3sccn23)n1)c1cccc(C(F)(F)F)c1 | 73.8% |

System: U-251
Assay: Anticancer activity against human U251 cells assessed as cell growth at 10^-5 M after 48 hrs by SRB assay
Type: functional
Conditions: U-251, 48 h, read-out: Activity
Method in brief: as §2

| SMILES | growth at 10 µM |
| --- | --- |
| O=C(NCCNc1nccc(-c2c(-c3cccc(O)c3)nc3sccn23)n1)c1cccc(C(F)(F)F)c1 | 84.8% |

System: LOX IMVI
Assay: Anticancer activity against human LOXIMVI cells assessed as cell growth at 10^-5 M after 48 hrs by SRB assay
Type: functional
Conditions: read-out: Activity
Method in brief: as §1

| SMILES | growth at 10 µM |
| --- | --- |
| O=C(NCCNc1nccc(-c2c(-c3cccc(O)c3)nc3sccn23)n1)c1cccc(C(F)(F)F)c1 | 53.4% |

System: Malme-3M
Assay: Anticancer activity against human MALME-3M cells assessed as cell growth at 10^-5 M after 48 hrs by SRB assay
Type: functional
Conditions: read-out: Activity
Method in brief: as §1

| SMILES | growth at 10 µM |
| --- | --- |
| O=C(NCCNc1nccc(-c2c(-c3cccc(O)c3)nc3sccn23)n1)c1cccc(C(F)(F)F)c1 | 0.75% |

System: SK-MEL-2
Assay: Anticancer activity against human SK-MEL-2 cells assessed as cell growth at 10^-5 M after 48 hrs by SRB assay
Type: functional
Conditions: SK-MEL-2, 48 h, read-out: Activity

| SMILES | growth at 10 µM |
| --- | --- |
| O=C(NCCNc1nccc(-c2c(-c3cccc(O)c3)nc3sccn23)n1)c1cccc(C(F)(F)F)c1 | 62.1% |

System: OVCAR-3
Assay: Anticancer activity against human OVCAR3 cells assessed as cell growth at 10^-5 M after 48 hrs by SRB assay
Type: functional
Conditions: OVCAR-3, 48 h, read-out: Activity

| SMILES | growth at 10 µM |
| --- | --- |
| O=C(NCCNc1nccc(-c2c(-c3cccc(O)c3)nc3sccn23)n1)c1cccc(C(F)(F)F)c1 | 89.8% |

System: OVCAR-5
Assay: Anticancer activity against human OVCAR5 cells assessed as cell growth at 10^-5 M after 48 hrs by SRB assay
Type: functional
Conditions: OVCAR-5, 48 h, read-out: Activity

| SMILES | growth at 10 µM |
| --- | --- |
| O=C(NCCNc1nccc(-c2c(-c3cccc(O)c3)nc3sccn23)n1)c1cccc(C(F)(F)F)c1 | 113% |

System: SK-OV-3
Assay: Anticancer activity against human SKOV3 cells assessed as cell growth at 10^-5 M after 48 hrs by SRB assay
Type: functional
Conditions: SK-OV-3, 48 h, read-out: Activity

| SMILES | growth at 10 µM |
| --- | --- |
| O=C(NCCNc1nccc(-c2c(-c3cccc(O)c3)nc3sccn23)n1)c1cccc(C(F)(F)F)c1 | 84.2% |

System: 786-0
Assay: Anticancer activity against human 786-0 cells assessed as cell growth at 10^-5 M after 48 hrs by SRB assay
Type: functional
Conditions: 786-0, 48 h, read-out: Activity
Method in brief: as §1

| SMILES | growth at 10 µM |
| --- | --- |
| O=C(NCCNc1nccc(-c2c(-c3cccc(O)c3)nc3sccn23)n1)c1cccc(C(F)(F)F)c1 | 89.3% |

System: A498
Assay: Anticancer activity against human A498 cells assessed as cell growth at 10^-5 M after 48 hrs by SRB assay
Type: functional
Conditions: A498, 48 h, read-out: Activity
Method in brief: as §1

| SMILES | growth at 10 µM |
| --- | --- |
| O=C(NCCNc1nccc(-c2c(-c3cccc(O)c3)nc3sccn23)n1)c1cccc(C(F)(F)F)c1 | 84.5% |

System: ACHN
Assay: Anticancer activity against human ACHN cells assessed as cell growth at 10^-5 M after 48 hrs by SRB assay
Type: functional
Conditions: read-out: Activity
Method in brief: as §1

| SMILES | growth at 10 µM |
| --- | --- |
| O=C(NCCNc1nccc(-c2c(-c3cccc(O)c3)nc3sccn23)n1)c1cccc(C(F)(F)F)c1 | 66% |

System: UO-31
Assay: Anticancer activity against human UO31 cells assessed as cell growth at 10^-5 M after 48 hrs by SRB assay
Type: functional
Conditions: UO-31, 48 h, read-out: Activity
Method in brief: as §2

| SMILES | growth at 10 µM |
| --- | --- |
| O=C(NCCNc1nccc(-c2c(-c3cccc(O)c3)nc3sccn23)n1)c1cccc(C(F)(F)F)c1 | 73.4% |

System: DU-145
Assay: Anticancer activity against human DU145 cells assessed as cell growth at 10^-5 M after 48 hrs by SRB assay
Type: functional
Conditions: DU-145, 48 h, read-out: Activity
Method in brief: as §1

| SMILES | growth at 10 µM |
| --- | --- |
| O=C(NCCNc1nccc(-c2c(-c3cccc(O)c3)nc3sccn23)n1)c1cccc(C(F)(F)F)c1 | 91.4% |

System: MCF7
Assay: Anticancer activity against human MCF7 cells assessed as cell growth at 10^-5 M after 48 hrs by SRB assay
Type: functional
Conditions: MCF7, 48 h, read-out: Activity
Method in brief: as §1

| SMILES | growth at 10 µM |
| --- | --- |
| O=C(NCCNc1nccc(-c2c(-c3cccc(O)c3)nc3sccn23)n1)c1cccc(C(F)(F)F)c1 | 75.3% |

System: MDA-MB-231
Assay: Anticancer activity against human MDA-MB-231 cells assessed as cell growth at 10^-5 M after 48 hrs by SRB assay
Type: functional
Conditions: MDA-MB-231, 48 h, read-out: Activity
Method in brief: as §1

| SMILES | growth at 10 µM |
| --- | --- |
| O=C(NCCNc1nccc(-c2c(-c3cccc(O)c3)nc3sccn23)n1)c1cccc(C(F)(F)F)c1 | 76.2% |

System: BT-549
Assay: Anticancer activity against human BT549 cells assessed as cell growth at 10^-5 M after 48 hrs by SRB assay
Type: functional
Conditions: BT-549, 48 h, read-out: Activity
Method in brief: as §1

| SMILES | growth at 10 µM |
| --- | --- |
| O=C(NCCNc1nccc(-c2c(-c3cccc(O)c3)nc3sccn23)n1)c1cccc(C(F)(F)F)c1 | 88% |

System: T47D
Assay: Anticancer activity against human T47D cells assessed as cell growth at 10^-5 M after 48 hrs by SRB assay
Type: functional
Conditions: read-out: Activity
Method in brief: as §2

| SMILES | growth at 10 µM |
| --- | --- |
| O=C(NCCNc1nccc(-c2c(-c3cccc(O)c3)nc3sccn23)n1)c1cccc(C(F)(F)F)c1 | 69.5% |
